Viability and Activity data for four molecules are collected here from ChEMBL document CHEMBL3244277, “Study of trans-cyclopropylbis (diketopiperazine) and chelating agents related to ICRF 159. Cytotoxicity, mutagenicity, and effects on scheduled and unscheduled DNA synthesis” (J Med Chem, 1977).

Each structure is given as a SMILES string.

The nature of data set [1]: Cytotoxicity against chinese hamster V79-4 cells assessed as survival using 1 x 10^5 cells per plate at 10^-4 M after 24 hrs. The format is cell-based, Cricetulus griseus. The conditions noted are these: read-out: Survival. In outline:
(§1)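 Chinese hamster V-79A cells were seeded in 100-mm dishes, allowed to attach for 2 h, then exposed for 24 h to drug diluted from PBS stocks into Eagle's MEM with 15% fetal calf serum. Cells were rinsed twice in Hank's salt solution and grown drug-free for 7 days at 37 °C in 5% CO2. Colonies were stained with hematoxylin/eosin and counted; each value is the mean of eight plates.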

Data set [2] in a line: Cytotoxicity against chinese hamster V79-4 cells assessed as survival using 1 x 10^5 cells per plate at […] after 24 hrs. The conditions noted are these: read-out: Survival. The format is cell-based, Cricetulus griseus.
The nature of data set [3]: Cytotoxicity against chinese hamster V79-4 cells assessed as survival using 1 x 10^5 cells per plate at 10^-3 M after 24 hrs. The format is cell-based, Cricetulus griseus. The conditions noted are these: read-out: Survival. In outline:
as §1

A short description of data set [4]: Cytotoxicity against chinese hamster V79-4 cells assessed as survival using 5 x 10^5 cells per plate at 10^-3 M after 24 hrs. It is filed as cell-based, Cricetulus griseus. The conditions noted are these: read-out: Survival. In outline:
as §1

Data set [5] in a line: Cytotoxicity against chinese hamster V79-4 cells assessed as survival using 5 x 10^5 cells per plate at 10^-4 M after 24 hrs. It is filed as cell-based, Cricetulus griseus. The conditions noted are these: read-out: Survival. In outline:
as §1

The nature of data set [6]: Cytotoxicity against chinese hamster V79-4 cells assessed as survival using 5 x 10^5 cells per plate at […] after 24 hrs. The format is cell-based, Cricetulus griseus. The conditions noted are these: read-out: Survival.
The subject of data set [7] is V79-4. Kind of data set: Mutagenicity in chinese hamster V79-4 cells assessed as mutation frequency measured per 1 x 10^5 cells per plate at 10^-4 M after 24 hrs relative to control. It is filed as toxicity, cell-based, Cricetulus griseus. The conditions noted are these: v79-4, 24 h, 100 µM.
In data set [8] the test system is V79-4. The data set is described as follows: Mutagenicity in chinese hamster V79-4 cells assessed as mutation frequency measured per 5 x 10^5 cells per plate at 10^-4 M after 24 hrs relative to control. The format is toxicity, cell-based, Cricetulus griseus. The conditions noted are these: v79-4, 24 h, 100 µM. In outline: (§2)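 V-79A cells plated at 5×10⁵ or 1×10⁵ per dish in MEM + 5% FCS and allowed 2 h to attach. Exposed 24 h at 37 °C to 10⁻³–10⁻⁵ M drug or none, washed in PBS, then grown 12 days in MEM + 10% FCS with 10⁻³ M ouabain. Resistant colonies were counted after hematoxylin/eosin staining, averaging 20 plates, and expressed per 5×10⁵ cells.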

Data set [9] relates to V79-4. The data set is described as follows: Inhibition of scheduled DNA synthesis in chinese hamster V79-4 cells assessed as DNA synthesis at 10^-5 M measured at 10 hrs by [3H]thymidine uptake /autoradiography (reference value: 83.3 %). It is filed as functional, Cricetulus griseus. Also on record: scale not given: the % may be the effect or the level left.
The subject of data set [10] is V79-4. Kind of data set: Induction of unscheduled DNA synthesis in chinese hamster V79-4 cells assessed as DNA synthesis at 10^-4 to 10^-5 M measured at 0 to 5 hrs by [3H]thymidine uptake /autoradiography in presence of 2 x 10^-3 M hydroxyurea. The conditions noted are these: Cricetulus griseus.
The test system of data set [11] is V79-4. Kind of data set: Inhibition of scheduled DNA synthesis in chinese hamster V79-4 cells assessed as DNA synthesis at 10^-3 M measured at 10 hrs by [3H]thymidine uptake /autoradiography (reference value: 83.3 %). The format is functional, Cricetulus griseus. Also on record: scale not given: the % may be the effect or the level left.
Data set [12] has as its system V79-4. The data set is described as follows: Induction of unscheduled DNA synthesis in chinese hamster V79-4 cells assessed as DNA synthesis at 10^-3 M measured at 8 hrs by [3H]thymidine uptake /autoradiography in presence of 2 x 10^-3 M hydroxyurea. The conditions noted are these: Cricetulus griseus, v79-4, 8 h, 1000 µM.
Data set [13] has as its system V79-4. Kind of data set: Inhibition of scheduled DNA synthesis in chinese hamster V79-4 cells assessed as DNA synthesis at 10^-4 M measured at 10 hrs by [3H]thymidine uptake /autoradiography (reference value: 83.3 %). It is filed as functional, Cricetulus griseus. Also on record: scale not given: the % may be the effect or the level left.
In data set [14] the test system is V79-4. Kind of data set: Mutagenicity in chinese hamster V79-4 cells assessed as mutation frequency measured per 5 x 10^5 cells per plate at 10^-5 M after 24 hrs relative to control. The format is toxicity, cell-based, Cricetulus griseus. The conditions noted are these: v79-4, 24 h, 10 µM. The gist of the method:
as §2

Data set [15] concerns V79-4. Kind of data set: Inhibition of scheduled DNA synthesis in chinese hamster V79-4 cells assessed as DNA synthesis at 10^-4 M measured at 10 hrs by [3H]thymidine uptake /autoradiography (reference value: 85.2 %). The format is functional, Cricetulus griseus. Also on record: scale not given: the % may be the effect or the level left.
Data set [16] deals with V79-4. Kind of data set: Induction of unscheduled DNA synthesis in chinese hamster V79-4 cells assessed as DNA synthesis at 10^-3 to 10^-5 M measured at 0 to 8 hrs by [3H]thymidine uptake /autoradiography in presence of 2 x 10^-3 M hydroxyurea. The conditions noted are these: Cricetulus griseus.
Data set [17] has as its system V79-4. Kind of data set: Inhibition of scheduled DNA synthesis in chinese hamster V79-4 cells assessed as DNA synthesis at 10^-3 M measured at 10 hrs by [3H]thymidine uptake /autoradiography (reference value: 85.2 %). It is filed as functional, Cricetulus griseus. Further details: scale not given: the % may be the effect or the level left.
Data set [18] concerns V79-4. Kind of data set: Inhibition of scheduled DNA synthesis in chinese hamster V79-4 cells assessed as DNA synthesis at 10^-5 M measured at 10 hrs by [3H]thymidine uptake /autoradiography (reference value: 85.2 %). The format is functional, Cricetulus griseus. Further details: scale not given: the % may be the effect or the level left.
The subject of data set [19] is V79-4. Kind of data set: Induction of unscheduled DNA synthesis in chinese hamster V79-4 cells assessed as DNA synthesis at 10^-3 to 10^-5 M measured at 8 hrs by [3H]thymidine uptake /autoradiography in presence of 2 x 10^-3 M hydroxyurea. The conditions noted are these: Cricetulus griseus, v79-4, 8 h.
Data set [20] has as its system V79-4. Kind of data set: Inhibition of scheduled DNA synthesis in chinese hamster V79-4 cells assessed as DNA synthesis at 10^-4 M measured at 10 hrs by [3H]thymidine uptake /autoradiography (reference value: 81.7 %). The format is functional, Cricetulus griseus. Further details: scale not given: the % may be the effect or the level left.
Data set [21] deals with V79-4. Kind of data set: Inhibition of scheduled DNA synthesis in chinese hamster V79-4 cells assessed as DNA synthesis at 10^-3 M measured at 10 hrs by [3H]thymidine uptake /autoradiography (reference value: 81.7 %). It is filed as functional, Cricetulus griseus. Also on record: scale not given: the % may be the effect or the level left.
Data set [22] deals with V79-4. Kind of data set: Inhibition of scheduled DNA synthesis in chinese hamster V79-4 cells assessed as DNA synthesis at 10^-5 M measured at 10 hrs by [3H]thymidine uptake /autoradiography (reference value: 81.7 %). The format is functional, Cricetulus griseus. Also on record: scale not given: the % may be the effect or the level left.

For the molecule `COC(=O)CN(CC(=O)OC)[C@@H]1C[C@H]1N(CC(=O)OC)CC(=O)OC` (relative stereo), the viability at 24 h, 100 µM in data set [1] and in [5] was 2% each time. Moreover, the viability at 24 h, 10 µM in [2] and in data set [6] was 90% in each case. Further, the viability at 24 h, 1000 µM in [3] and in [4] was 0.02% each time.

As for `O=C1CN([C@H]2C[C@@H]2N2CC(=O)NC(=O)C2)CC(=O)N1` (relative stereo), the Activity result in the data set on V79-4 [7] was “Non-toxic”; in the data set with V79-4 [8], “Non-toxic”; with V79-4 [9] it was 82.2%; with V79-4 [10] it was “Non-toxic”; in the data set with V79-4 [11], 76.3%; in the data set on V79-4 [12], “Toxic”. The Activity with V79-4 [13] is reported as 78.3%; with V79-4 [14], “Non-toxic”. Further, the viability at 24 h, 100 µM in [1] and in data set [5] was 50% in each case. For the same molecule, the viability at 24 h, 10 µM in [2] and in [6] was 70% in each case. Moreover, the viability at 24 h, 1000 µM in [3] and in data set [4] was 30% each time.

As for `O=C(O)CN(CC(=O)O)[C@@H]1C[C@H]1N(CC(=O)O)CC(=O)O` (relative stereo), the viability at 24 h, 10 µM in [2] and in [6] was 10% throughout. Besides, the Activity is recorded as 75.5% in the data set with V79-4 [15], “Toxic” in the data set on V79-4 [16], 7.3% with V79-4 [17] and 83.8% in the data set with V79-4 [18]. For the same molecule, the viability at 24 h, 1000 µM in data set [4] stood at 0.04%. Moreover, the viability at 24 h, 100 µM in [5] worked out at 0.6%.

As to `CC(CN(CC(=O)O)CC(=O)O)N(CC(=O)O)CC(=O)O` (centres undefined), the viability at 24 h, 100 µM in data set [1] and in data set [5] was 85% in each case. Besides, the viability at 24 h, 10 µM in data set [2] and in [6] was 94% each time. Besides, the Activity entry in the data set with V79-4 [19] is listed as “Toxic”; in the data set with V79-4 [20], 64.7%; in the data set on V79-4 [10], “Non-toxic”; in the data set on V79-4 [21], 61.1%; in the data set with V79-4 [12], “Toxic”; with V79-4 [22], 69.2%. For the same molecule, the viability at 24 h, 1000 µM in data set [4] is 1%.
